According to ChEMBL document CHEMBL1132569:

Columns and labels:
[1] = target: T1, Muscarinic acetylcholine receptor M1 (Homo sapiens) (UniProt P11229); test: Binding affinity at the unliganded human muscarinic acetylcholine receptor M1 was estimated as log affinity (log1/M)
T1 sequence (whole entry): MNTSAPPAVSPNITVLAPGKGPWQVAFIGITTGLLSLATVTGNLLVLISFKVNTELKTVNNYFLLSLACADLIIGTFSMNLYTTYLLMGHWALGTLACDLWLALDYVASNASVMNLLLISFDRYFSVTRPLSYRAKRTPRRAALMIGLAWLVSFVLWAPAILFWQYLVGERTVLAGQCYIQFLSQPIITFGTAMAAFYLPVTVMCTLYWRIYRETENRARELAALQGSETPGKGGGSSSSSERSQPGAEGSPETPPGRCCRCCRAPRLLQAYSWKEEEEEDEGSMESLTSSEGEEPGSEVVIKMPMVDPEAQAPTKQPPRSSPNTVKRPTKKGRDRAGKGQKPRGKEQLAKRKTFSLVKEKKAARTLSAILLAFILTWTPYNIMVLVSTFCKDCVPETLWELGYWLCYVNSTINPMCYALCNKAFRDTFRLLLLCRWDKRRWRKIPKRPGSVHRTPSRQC
Summary of the method: (§1)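 Equilibrium runs were ≥2 h with 2 × 10⁻⁴ M GTP and 0.1–0.7 nM ³H-NMS. Nonspecific binding was defined with 10⁻⁶ M QNB, and bound ligand was filtered and counted. Log affinities came from semiquantitative plus off-rate, quantitative equilibrium, or nonequilibrium assays, fitted by nonlinear least squares to the allosteric ternary complex model.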

[2] = target: Muscarinic acetylcholine receptor M3 (Homo sapiens) (UniProt P20309); test: Cooperativity with acetylcholine at human muscarinic acetylcholine receptor M3
Chain of Muscarinic acetylcholine receptor M3 (Homo sapiens) (P20309 whole entry, looked up): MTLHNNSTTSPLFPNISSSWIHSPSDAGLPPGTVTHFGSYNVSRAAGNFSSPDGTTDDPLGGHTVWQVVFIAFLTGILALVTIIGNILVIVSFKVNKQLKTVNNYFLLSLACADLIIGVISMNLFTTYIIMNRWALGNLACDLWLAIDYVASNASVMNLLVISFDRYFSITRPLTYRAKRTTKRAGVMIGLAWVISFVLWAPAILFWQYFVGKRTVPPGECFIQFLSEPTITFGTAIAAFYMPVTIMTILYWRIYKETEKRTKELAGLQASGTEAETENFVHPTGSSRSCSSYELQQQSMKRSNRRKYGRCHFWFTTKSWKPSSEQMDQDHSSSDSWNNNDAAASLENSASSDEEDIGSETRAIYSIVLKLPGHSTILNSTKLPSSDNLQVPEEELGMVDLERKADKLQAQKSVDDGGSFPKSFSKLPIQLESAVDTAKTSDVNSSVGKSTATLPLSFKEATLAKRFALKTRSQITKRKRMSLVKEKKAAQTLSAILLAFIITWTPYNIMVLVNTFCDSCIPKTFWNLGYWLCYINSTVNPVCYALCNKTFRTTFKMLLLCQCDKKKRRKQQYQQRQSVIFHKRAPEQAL
Summary of the method: (§2)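 Equilibrium ³H-NMS binding in CHO membranes expressing human m1–m5 receptors was measured with and without ACh, alone and with three agent concentrations. Data were converted to affinity ratios, meaning apparent primary-ligand affinity with agent divided by affinity without it.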

[3] = target: T2, Muscarinic acetylcholine receptor M2 (Homo sapiens) (UniProt P08172); test: Cooperativity with NMS at human muscarinic acetylcholine receptor M2; summary of the method: as §2
T2 sequence (whole entry): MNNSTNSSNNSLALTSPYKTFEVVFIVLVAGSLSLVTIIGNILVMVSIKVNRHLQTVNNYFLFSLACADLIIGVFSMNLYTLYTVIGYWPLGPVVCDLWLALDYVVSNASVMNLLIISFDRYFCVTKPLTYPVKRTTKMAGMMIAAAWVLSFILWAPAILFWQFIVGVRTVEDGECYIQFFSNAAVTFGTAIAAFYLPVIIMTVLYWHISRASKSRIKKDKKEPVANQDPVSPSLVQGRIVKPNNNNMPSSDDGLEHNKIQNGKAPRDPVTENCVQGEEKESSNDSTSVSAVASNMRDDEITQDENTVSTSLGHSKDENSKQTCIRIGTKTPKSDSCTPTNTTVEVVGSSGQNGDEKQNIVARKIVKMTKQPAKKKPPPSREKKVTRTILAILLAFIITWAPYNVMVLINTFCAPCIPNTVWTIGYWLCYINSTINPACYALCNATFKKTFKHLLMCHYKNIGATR

[4] = target: T1, Muscarinic acetylcholine receptor M1 (Homo sapiens); test: Cooperativity with acetylcholine at human muscarinic acetylcholine receptor M1; summary of the method: as §2
[5] = target: T3, Muscarinic acetylcholine receptor M4 (Homo sapiens) (UniProt P08173); test: Binding affinity at the unliganded human muscarinic acetylcholine receptor M4 was estimated as log affinity (log1/M); summary of the method: as §1
T3 sequence (whole entry): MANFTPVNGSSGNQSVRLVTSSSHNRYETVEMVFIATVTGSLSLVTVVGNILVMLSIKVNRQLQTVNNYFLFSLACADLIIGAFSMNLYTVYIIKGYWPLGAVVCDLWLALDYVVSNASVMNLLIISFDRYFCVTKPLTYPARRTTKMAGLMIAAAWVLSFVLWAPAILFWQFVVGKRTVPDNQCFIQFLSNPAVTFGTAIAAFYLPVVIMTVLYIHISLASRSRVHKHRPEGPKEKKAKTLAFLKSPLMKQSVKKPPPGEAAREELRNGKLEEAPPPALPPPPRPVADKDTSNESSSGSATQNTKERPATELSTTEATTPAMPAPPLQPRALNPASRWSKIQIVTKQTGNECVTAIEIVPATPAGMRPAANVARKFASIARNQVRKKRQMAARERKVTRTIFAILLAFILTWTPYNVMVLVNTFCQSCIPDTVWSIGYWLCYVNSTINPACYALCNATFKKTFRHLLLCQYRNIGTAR

[6] = target: T3, Muscarinic acetylcholine receptor M4 (Homo sapiens); test: Cooperativity with NMS at human muscarinic acetylcholine receptor M4; summary of the method: as §2
[7] = target: T1, Muscarinic acetylcholine receptor M1 (Homo sapiens); test: Binding affinity at the NMS liganded human muscarinic acetylcholine receptor M1 was estimated as log affinity (log1/M); summary of the method: as §1
[8] = target: Muscarinic acetylcholine receptor M3 (Homo sapiens) (UniProt P20309); test: Cooperativity with NMS at human muscarinic acetylcholine receptor M3; summary of the method: as §2
[9] = target: T3, Muscarinic acetylcholine receptor M4 (Homo sapiens); test: Cooperativity with acetylcholine at human muscarinic acetylcholine receptor M4; summary of the method: as §2
[10] = target: T4, Muscarinic acetylcholine receptor M5 (Homo sapiens) (UniProt P08912); test: Cooperativity with acetylcholine at Muscarinic acetylcholine receptor M5; summary of the method: as §2
T4 sequence (whole entry): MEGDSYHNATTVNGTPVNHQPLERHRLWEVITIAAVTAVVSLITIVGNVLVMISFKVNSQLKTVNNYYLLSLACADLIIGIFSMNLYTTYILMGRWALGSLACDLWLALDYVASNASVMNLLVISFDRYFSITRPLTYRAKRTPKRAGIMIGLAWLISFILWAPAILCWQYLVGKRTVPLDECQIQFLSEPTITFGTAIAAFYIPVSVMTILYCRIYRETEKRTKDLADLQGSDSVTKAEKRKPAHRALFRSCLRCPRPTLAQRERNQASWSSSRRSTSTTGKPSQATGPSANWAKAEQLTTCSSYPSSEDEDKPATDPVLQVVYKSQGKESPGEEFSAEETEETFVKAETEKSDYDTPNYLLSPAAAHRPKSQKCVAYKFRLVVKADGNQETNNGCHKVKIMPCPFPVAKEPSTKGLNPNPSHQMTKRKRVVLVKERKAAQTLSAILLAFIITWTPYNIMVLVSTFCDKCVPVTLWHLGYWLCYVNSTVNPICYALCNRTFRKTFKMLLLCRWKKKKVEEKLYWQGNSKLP

[11] = target: Muscarinic acetylcholine receptor M3 (Homo sapiens) (UniProt P20309); test: Binding affinity at the unliganded human muscarinic acetylcholine receptor M3 was estimated as log affinity (log1/M); summary of the method: as §1
[12] = target: T2, Muscarinic acetylcholine receptor M2 (Homo sapiens); test: Binding affinity at the NMS liganded human muscarinic acetylcholine receptor M2 was estimated as log affinity (log1/M); summary of the method: as §1
[13] = target: T1, Muscarinic acetylcholine receptor M1 (Homo sapiens); test: Cooperativity with NMS at human muscarinic acetylcholine receptor M1; summary of the method: as §2
[14] = target: Muscarinic acetylcholine receptor M3 (Homo sapiens) (UniProt P20309); test: Binding affinity at the NMS liganded human muscarinic acetylcholine receptor M3 was estimated as log affinity (log1/M); summary of the method: as §1
[15] = target: T2, Muscarinic acetylcholine receptor M2 (Homo sapiens); test: Cooperativity with acetylcholine at human muscarinic acetylcholine receptor M2; summary of the method: as §2
[16] = target: T4, Muscarinic acetylcholine receptor M5 (Homo sapiens); test: Binding affinity at the unliganded Muscarinic acetylcholine receptor M5 was estimated as log affinity (log1/M); summary of the method: as §1
[17] = target: T4, Muscarinic acetylcholine receptor M5 (Homo sapiens); test: Cooperativity with NMS at Muscarinic acetylcholine receptor M5; summary of the method: as §2
[18] = target: T3, Muscarinic acetylcholine receptor M4 (Homo sapiens); test: Binding affinity at the NMS liganded human muscarinic acetylcholine receptor M4 was estimated as log affinity (log1/M); summary of the method: as §1
[19] = target: T2, Muscarinic acetylcholine receptor M2 (Homo sapiens); test: Binding affinity at the unliganded human muscarinic acetylcholine receptor M2 was estimated as log affinity (log1/M); summary of the method: as §1
[20] = target: T4, Muscarinic acetylcholine receptor M5 (Homo sapiens); test: Binding affinity at the NMS liganded human muscarinic acetylcholine receptor M5 was estimated as log affinity (log1/M); summary of the method: as §1

| SMILES | Affinity [1] | Cooperativity [2] | Cooperativity [3] | Cooperativity [4] | Affinity [5] | Cooperativity [6] | Affinity [7] | Cooperativity [8] | Cooperativity [9] | Cooperativity [10] | Affinity [11] | Affinity [12] | Cooperativity [13] | Affinity [14] | Cooperativity [15] | Affinity [16] | Cooperativity [17] | Affinity [18] | Affinity [19] | Affinity [20] |
| --- | --- | --- | --- | --- | --- | --- | --- | --- | --- | --- | --- | --- | --- | --- | --- | --- | --- | --- | --- | --- |
| C=CC[N+]12CC[C@@]34c5cc(OC)c(OC)cc5N5C(=O)C[C@@H]6OCC=C(C1)[C@H](C[C@@H]32)[C@@H]6[C@H]54 (some centres undefined) | 4.4 | 2 | 2 | 0.8 | 4.5 | 1.19 | 4.2 | 0.8 | 0.8 | 0.8 | 3.8 | 4.7 | 0.8 | 3.5 | 0.8 | 3.8 | 1.19 | 4.6 | 4.5 |  |
| COc1cc2c(cc1OC)[C@@]13CC[N+]4([O-])CC5=CCO[C@H]6CC(=O)N2[C@H]1[C@H]6[C@H]5C[C@@H]34 (some centres undefined) | 3.4 | > 2 | > 2 | 1.19 | 3.7 | 1.19 | 3.6 | 1.19 | 2 | 0.8 | 2.8 | 3.3 | 2 | 2.8 | 0.8 | 2.5 | 2 | 3.7 | 2.7 | 2.7 |
| COc1cc2c(cc1OC)[C@@]13CC[N+]4(CCl)CC5=CCO[C@H]6CC(=O)N2[C@H]1[C@H]6[C@H]5C[C@@H]34 (some centres undefined) | 4.4 | > 0.2 | 2 | 0.2 | 4.3 | 1.19 | 4.1 | 0.2 | 1.19 | < 0.2 | 3.7 | 4.4 | 0.2 | 3.3 | < 0.2 | 3.7 | 0.2 | 4.3 | 4.2 | 3.3 |
| COc1cc2c(cc1OC)[C@@]13CCN4CC5=CCO[C@H]6CC(=O)N2[C@H]1[C@H]6[C@H]5C[C@H]43 | 4.6 | 0.8 | 2 | 2 | 4.8 | 0.8 | 4.5 | 0.8 | 0.8 | < 0.2 | 3.5 | 4.7 | 1.19 | 2.9 | 0.8 | 4.3 | < 0.2 | 4.5 | 4.5 | 3.3 |
